Active and inactive are the calls of the source. The rule behind the calls is not given here.
Assays:
[1] = biological target: Ubiquitin carboxyl-terminal hydrolase isozyme L5 (Homo sapiens) (UniProt Q9Y5K5); assay: Inhibition of UCHL5 in HEK293T cell lysates at 25 uM using HA-tagged vinyl-sulfone as substrate measured after 2 to 30 mins by Western blot analysis; type: subcellular; settings: Lysate
In short: (§1)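 HEK 293T lysate (1.5 mg/ml) given compound (25 μM) or DMSO at the same time as HA-Ub-VS (1.5 μM). Aliquots withdrawn over time were run on SDS-PAGE and immunoblotted for HA.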

[2] = biological target: Ubiquitin carboxyl-terminal hydrolase 7 (Homo sapiens) (UniProt Q93009); assay: Inhibition of recombinant His6-tagged USP7 catalytic domain (unknown origin) using Ub-AMC as substrate by fluorescence assay; settings: TDE = time-dependent effect
Sequence of Ubiquitin carboxyl-terminal hydrolase 7 (Homo sapiens) (Q93009 whole entry, looked up, the tested form may be a part): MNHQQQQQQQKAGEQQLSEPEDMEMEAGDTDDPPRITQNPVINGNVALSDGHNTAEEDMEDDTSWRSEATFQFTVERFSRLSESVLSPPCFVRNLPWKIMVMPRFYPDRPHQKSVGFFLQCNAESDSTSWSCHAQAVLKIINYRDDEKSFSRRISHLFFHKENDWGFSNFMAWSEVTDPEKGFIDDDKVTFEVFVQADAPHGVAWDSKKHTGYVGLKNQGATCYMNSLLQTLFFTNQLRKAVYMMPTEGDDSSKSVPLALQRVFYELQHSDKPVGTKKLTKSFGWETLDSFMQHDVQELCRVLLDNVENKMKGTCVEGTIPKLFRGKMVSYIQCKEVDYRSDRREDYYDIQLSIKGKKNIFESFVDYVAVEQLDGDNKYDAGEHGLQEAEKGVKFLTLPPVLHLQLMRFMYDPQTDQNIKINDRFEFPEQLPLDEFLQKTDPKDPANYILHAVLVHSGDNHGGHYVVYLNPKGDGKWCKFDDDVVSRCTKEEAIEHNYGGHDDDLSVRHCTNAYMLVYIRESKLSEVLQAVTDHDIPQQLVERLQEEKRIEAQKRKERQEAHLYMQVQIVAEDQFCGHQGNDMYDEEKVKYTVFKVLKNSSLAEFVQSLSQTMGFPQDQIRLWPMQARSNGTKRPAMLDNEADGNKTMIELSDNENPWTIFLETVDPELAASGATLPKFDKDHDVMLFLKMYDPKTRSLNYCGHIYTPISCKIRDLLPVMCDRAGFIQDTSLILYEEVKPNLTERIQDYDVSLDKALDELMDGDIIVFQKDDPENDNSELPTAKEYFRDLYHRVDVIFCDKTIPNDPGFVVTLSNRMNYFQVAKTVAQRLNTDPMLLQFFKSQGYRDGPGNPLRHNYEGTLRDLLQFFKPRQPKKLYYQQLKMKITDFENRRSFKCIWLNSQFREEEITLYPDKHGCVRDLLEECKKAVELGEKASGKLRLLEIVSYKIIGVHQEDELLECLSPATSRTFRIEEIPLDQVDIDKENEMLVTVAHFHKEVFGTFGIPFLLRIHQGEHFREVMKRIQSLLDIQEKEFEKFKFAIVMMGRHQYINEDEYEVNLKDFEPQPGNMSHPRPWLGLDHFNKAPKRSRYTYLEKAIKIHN

[3] = tested on: B16-F10; assay: Cytotoxicity against mouse B16F10 cells assessed as decrease in cell viability treated every 24 hrs measured after 72 hrs by alamar blue assay; type: functional, cell-based
In short: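 MCF7 or B16/F10 cells dosed with compound every 24 h. Viable cells were quantified with Alamar Blue after 72 h.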

[4] = biological target: Ubiquitin carboxyl-terminal hydrolase 9X (Homo sapiens) (UniProt Q93008); assay: Inhibition of USP9x in human K562 cells assessed as decrease in Bcr-Abl expression at 50 uM measured after 2 hrs by Western blot analysis; type: cell-based
Sequence of Ubiquitin carboxyl-terminal hydrolase 9X (Homo sapiens) (Q93008 whole entry): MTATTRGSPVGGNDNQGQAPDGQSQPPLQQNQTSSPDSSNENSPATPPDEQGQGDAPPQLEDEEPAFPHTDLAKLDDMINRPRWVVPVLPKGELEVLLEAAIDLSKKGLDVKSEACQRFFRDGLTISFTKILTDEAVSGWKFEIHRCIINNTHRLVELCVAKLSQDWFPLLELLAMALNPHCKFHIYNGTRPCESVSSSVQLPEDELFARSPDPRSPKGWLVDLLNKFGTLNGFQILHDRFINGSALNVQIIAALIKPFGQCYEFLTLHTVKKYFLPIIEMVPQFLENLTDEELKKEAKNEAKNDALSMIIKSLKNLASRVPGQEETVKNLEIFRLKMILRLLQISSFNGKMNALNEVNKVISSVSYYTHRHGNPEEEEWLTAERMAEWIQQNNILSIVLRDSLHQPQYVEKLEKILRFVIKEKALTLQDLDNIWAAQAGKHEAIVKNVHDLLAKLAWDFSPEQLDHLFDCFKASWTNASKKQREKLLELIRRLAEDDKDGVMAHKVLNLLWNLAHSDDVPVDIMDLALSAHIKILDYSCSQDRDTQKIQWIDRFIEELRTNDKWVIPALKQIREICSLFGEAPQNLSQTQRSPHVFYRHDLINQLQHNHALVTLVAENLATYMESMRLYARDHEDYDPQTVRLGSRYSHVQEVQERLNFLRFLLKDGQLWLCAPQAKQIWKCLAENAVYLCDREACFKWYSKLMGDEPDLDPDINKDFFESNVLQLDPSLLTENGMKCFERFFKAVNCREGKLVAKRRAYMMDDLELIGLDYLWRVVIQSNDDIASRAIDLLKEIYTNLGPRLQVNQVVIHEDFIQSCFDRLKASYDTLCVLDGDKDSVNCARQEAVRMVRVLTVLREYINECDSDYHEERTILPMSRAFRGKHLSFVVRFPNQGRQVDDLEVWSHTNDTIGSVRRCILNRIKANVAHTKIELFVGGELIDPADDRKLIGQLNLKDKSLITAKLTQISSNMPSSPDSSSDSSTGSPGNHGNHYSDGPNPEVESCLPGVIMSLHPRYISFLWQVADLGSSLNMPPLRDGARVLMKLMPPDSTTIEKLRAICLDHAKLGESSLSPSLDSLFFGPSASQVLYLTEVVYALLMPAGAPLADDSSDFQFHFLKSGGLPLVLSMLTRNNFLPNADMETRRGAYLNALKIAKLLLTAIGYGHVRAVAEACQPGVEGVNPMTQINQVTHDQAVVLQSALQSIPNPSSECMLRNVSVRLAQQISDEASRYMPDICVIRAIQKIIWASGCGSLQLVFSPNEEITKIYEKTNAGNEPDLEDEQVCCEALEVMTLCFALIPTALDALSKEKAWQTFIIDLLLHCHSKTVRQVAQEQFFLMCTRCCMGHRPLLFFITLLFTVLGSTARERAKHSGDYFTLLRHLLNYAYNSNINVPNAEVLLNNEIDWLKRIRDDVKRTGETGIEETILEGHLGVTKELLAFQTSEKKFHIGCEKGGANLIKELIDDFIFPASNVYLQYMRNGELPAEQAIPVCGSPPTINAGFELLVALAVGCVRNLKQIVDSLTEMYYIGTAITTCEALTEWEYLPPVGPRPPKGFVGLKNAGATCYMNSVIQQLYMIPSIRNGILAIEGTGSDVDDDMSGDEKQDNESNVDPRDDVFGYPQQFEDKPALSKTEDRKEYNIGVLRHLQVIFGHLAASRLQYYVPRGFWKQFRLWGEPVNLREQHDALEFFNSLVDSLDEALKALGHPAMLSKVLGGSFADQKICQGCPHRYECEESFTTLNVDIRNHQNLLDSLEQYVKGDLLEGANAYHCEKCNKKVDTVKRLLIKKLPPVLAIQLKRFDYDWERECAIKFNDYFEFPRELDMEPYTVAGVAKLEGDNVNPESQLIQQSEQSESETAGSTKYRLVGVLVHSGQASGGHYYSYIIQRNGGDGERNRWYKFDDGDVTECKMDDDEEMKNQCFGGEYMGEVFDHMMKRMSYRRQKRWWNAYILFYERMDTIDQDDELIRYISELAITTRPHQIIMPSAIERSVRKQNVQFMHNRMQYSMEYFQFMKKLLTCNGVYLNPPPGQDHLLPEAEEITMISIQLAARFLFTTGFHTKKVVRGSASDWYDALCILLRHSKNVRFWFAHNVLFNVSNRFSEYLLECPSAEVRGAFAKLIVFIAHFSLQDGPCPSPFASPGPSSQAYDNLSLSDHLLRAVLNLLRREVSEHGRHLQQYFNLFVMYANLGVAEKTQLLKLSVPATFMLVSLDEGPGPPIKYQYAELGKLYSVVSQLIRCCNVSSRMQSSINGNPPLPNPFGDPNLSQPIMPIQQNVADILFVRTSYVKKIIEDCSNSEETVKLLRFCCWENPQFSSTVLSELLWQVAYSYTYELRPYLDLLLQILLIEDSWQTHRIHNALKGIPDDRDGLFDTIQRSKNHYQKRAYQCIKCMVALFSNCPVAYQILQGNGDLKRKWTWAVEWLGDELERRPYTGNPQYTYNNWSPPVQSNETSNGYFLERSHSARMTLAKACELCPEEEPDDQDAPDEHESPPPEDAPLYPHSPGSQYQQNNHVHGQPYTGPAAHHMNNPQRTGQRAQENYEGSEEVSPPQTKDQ
In short: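 K562 cells treated with 50 μM compound for 2 h. Lysates were sonicated in SDS, and Bcr-Abl was immunoblotted with anti-Abl antibody.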

[5] = biological target: Ubiquitin carboxyl-terminal hydrolase 7 (Homo sapiens) (UniProt Q93009); assay: Inhibition of USP7 in HEK293T cell lysates assessed as ratio of HA-Ub-VS modified USP7 to total USP7 at 50 uM using HA-Ub vinyl-sulfone as substrate preincubated for 19 to 60 mins followed by substrate addition and measured after 19 to 25 mins by Western blot analysis (reference value: 0.5); type: subcellular; settings: Lysate
In short: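 HEK 293T lysate incubated with compound, then treated with HA-Ub-VS. Samples were run on SDS-PAGE and blotted with anti-USP7, and the probe-modified USP7 band was distinguished from unmodified USP7.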

[6] = biological target: Ubiquitin carboxyl-terminal hydrolase 7 (Homo sapiens) (UniProt Q93009); assay: Inhibition of recombinant His6-tagged USP7 catalytic domain (unknown origin) assessed as association constant using Ub-AMC as substrate by fluorescence assay
[7] = biological target: T1, Ubiquitin carboxyl-terminal hydrolase isozyme L3 (Homo sapiens) (UniProt P15374); assay: Inhibition of UCHL3 in HEK293T cell lysates at 25 uM using HA-tagged vinyl-sulfone as substrate measured after 2 to 30 mins by Western blot analysis; type: subcellular; settings: Lysate; in short: as §1
T1 sequence (whole entry): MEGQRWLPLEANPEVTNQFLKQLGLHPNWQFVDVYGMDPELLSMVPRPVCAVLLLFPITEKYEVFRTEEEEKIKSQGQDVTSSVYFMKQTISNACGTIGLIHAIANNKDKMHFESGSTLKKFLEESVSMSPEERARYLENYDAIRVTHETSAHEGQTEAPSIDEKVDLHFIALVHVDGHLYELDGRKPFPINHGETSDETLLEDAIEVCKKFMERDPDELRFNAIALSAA

[8] = tested on: K562; assay: Inhibition of deubiquitinase in human K562 cells assessed as accumulation of K48-linked HMW-Ub protein at 50 uM measured after 2 hrs by Western blot analysis; type: cell-based
In short: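 K562 cells exposed to compound at 50 μM for 2 h; K48-linked ubiquitin accumulation read by immunoblotting.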

[9] = biological target: Ubiquitin carboxyl-terminal hydrolase isozyme L1 (Homo sapiens) (UniProt P09936); assay: Inhibition of UCHL1 in HEK293T cell lysates at 25 uM using HA-tagged vinyl-sulfone as substrate preincubated for 19 to 60 mins followed by substrate addition and measured after 19 to 25 mins by Western blot analysis; type: subcellular; settings: Lysate
Sequence of Ubiquitin carboxyl-terminal hydrolase isozyme L1 (Homo sapiens) (P09936 whole entry, looked up): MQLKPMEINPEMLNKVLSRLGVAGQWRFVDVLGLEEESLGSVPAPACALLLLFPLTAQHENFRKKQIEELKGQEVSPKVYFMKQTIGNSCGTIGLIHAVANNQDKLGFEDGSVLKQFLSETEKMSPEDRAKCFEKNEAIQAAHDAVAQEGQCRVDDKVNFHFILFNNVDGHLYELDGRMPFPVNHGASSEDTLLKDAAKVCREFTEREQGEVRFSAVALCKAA

[10] = Inhibition of deubiquitinase in HEK293T cells assessed as stabilization of K48-linked HMW-Ub protein by Western blot analysis; type: cell-based, Homo sapiens
[11] = biological target: T1, Ubiquitin carboxyl-terminal hydrolase isozyme L3 (Homo sapiens); assay: Inhibition of UCHL3 in HEK293T cell lysates at 25 uM using HA-tagged vinyl-sulfone as substrate preincubated for 19 to 60 mins followed by substrate addition and measured after 19 to 25 mins by Western blot analysis; type: subcellular; settings: Lysate
[12] = biological target: T1, Ubiquitin carboxyl-terminal hydrolase isozyme L3 (Homo sapiens); assay: Inhibition of UCHL3 in HEK293T cell lysates assessed as enzyme recovery at 250 uM using HA-tagged vinyl-sulfone as substrate […] followed by 10-fold dilution and subsequent substrate addition measured within 15 mins by Western blot analysis; type: subcellular; settings: Lysate
[13] = biological target: Ubiquitin carboxyl-terminal hydrolase isozyme L5 (Homo sapiens) (UniProt Q9Y5K5); assay: Inhibition of UCHL5 in HEK293T cell lysates assessed as enzyme recovery at 250 uM using HA-tagged vinyl-sulfone as substrate preincubated for 40 mins followed by 10-fold dilution and subsequent substrate addition measured within 15 mins by Western blot analysis; type: subcellular; settings: Lysate
[14] = biological target: Trypsin (Homo sapiens, UniProt P07477+P07478+P35030); assay: Substrate activity at trypsin (unknown origin) by Michaelis-Menten plot analysis; type: ADME, protein assay
In short: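 Diarylcarbonate hydrolysis by chymotrypsin or trypsin measured across substrate concentrations; velocity versus substrate concentration fit for Km and kcat.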

Sequence of Ubiquitin carboxyl-terminal hydrolase isozyme L5 (Homo sapiens) (Q9Y5K5 whole entry): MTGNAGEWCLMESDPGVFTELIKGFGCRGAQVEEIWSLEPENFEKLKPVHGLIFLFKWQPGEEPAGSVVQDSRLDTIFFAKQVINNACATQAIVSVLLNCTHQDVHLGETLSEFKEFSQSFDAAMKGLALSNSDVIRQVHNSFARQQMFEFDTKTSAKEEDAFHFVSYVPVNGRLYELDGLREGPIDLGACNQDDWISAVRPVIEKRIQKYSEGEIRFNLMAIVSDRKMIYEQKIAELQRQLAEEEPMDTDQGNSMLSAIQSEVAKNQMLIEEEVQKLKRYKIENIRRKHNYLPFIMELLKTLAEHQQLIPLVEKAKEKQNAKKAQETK

NCc1ccc(OC(=O)Oc2ccc3ccccc3c2)cc1
inhibition [1]: inactive
inhibition [2]: Tde
Activity [3]: Active
inhibition [4]: Active
Ratio [5]: 0.4
K [6]: 9 M⁻¹ s⁻¹
inhibition [7]: inactive
inhibition [8]: Active
inhibition [9]: inactive
EC50 [10]: < 50 µM
inhibition [11]: inactive
inhibition [12]: Active
inhibition [13]: Active
Kcat [14]: 0.02 s⁻¹
Km ([14]; trypsin (isolated enzyme, unknown origin)): 1 µM

Source: ChEMBL document CHEMBL4371052, “Diarylcarbonates are a new class of deubiquitinating enzyme inhibitor” (Bioorg Med Chem Lett, 2019)
